Assay results: PubChem BioAssay AID1136 (Sanford-Burnham Center for Chemical Genomics, 2008)
Screen size: about 200,000 compounds; fewer than 10 were called active.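 Rule for the calls: active = activation factor at least 2 at 20 µM; inactive = the rest.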 The list is a sample of the results.

Molecular target: Alkaline phosphatase, tissue-nonspecific isozyme (Homo sapiens) (UniProt P05186)
Test: TNAP activators at high phosphate acceptor level, primary screen, biochemical, luminescence, uHTS (AID 1136)
Conditions: purified TNAP, CDP-star luminescence, 1 M DEA, 30 min; at 20 µM; active compounds read high; 0 = EDTA background, 1 = DMSO-only activity
Summary of the method: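 Assay system: human TNAP; Input: enzyme diluted 1/800 final; Reagent: CDP-star luminogenic substrate at 100 µM final; Timing: 30 min, room temperature; Signal: luminescence; Evaluation: TNAP activation factor scaled between EDTA and DMSO control wells.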

Chain of Alkaline phosphatase, tissue-nonspecific isozyme (Homo sapiens) (P05186 whole entry, looked up): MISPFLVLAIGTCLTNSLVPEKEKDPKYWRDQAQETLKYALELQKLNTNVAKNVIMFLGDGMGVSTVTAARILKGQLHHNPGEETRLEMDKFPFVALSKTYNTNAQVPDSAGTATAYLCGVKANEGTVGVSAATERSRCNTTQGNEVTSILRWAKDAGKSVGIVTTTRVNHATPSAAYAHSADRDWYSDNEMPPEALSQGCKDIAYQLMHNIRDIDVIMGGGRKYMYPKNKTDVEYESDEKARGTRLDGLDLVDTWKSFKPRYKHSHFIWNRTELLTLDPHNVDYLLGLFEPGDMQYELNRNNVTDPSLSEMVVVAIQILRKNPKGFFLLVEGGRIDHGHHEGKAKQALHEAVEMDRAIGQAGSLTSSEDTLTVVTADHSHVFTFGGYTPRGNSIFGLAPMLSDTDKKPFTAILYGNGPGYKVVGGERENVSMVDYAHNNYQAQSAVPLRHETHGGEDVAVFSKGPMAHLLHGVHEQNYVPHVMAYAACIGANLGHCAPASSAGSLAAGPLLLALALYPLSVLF

Activation factor, inactive:
CC(Oc1cccc(NC(=O)c2cccs2)c1)C(=O)c1ccccc1 (stereo not drawn) 1
COC(=O)c1ccc(-n2cnc3ccccc32)nc1 1
CC(=O)c1ccc(NC(=O)c2ccc3c(Cl)c4c(nc3c2)CCCC4)cc1 1
C=CS(=O)c1sc(Cl)c(N2CCOCC2)c1[N+](=O)[O-] (stereo not drawn) 1
COc1ccc(C(=O)C[n+]2ccc(C)cc2)cc1 1.1
Cc1ccc(C(=O)NC(=S)Nc2ccc(N3CCOCC3)cc2)cc1 1
CCCc1nc2c([nH]1)C(c1cccnc1)C(C#N)=C(N)O2 (stereo not drawn) 1
CN1CCN(/N=C/c2ccc(C#N)cc2)CC1 1
CCCCN(CC)CCCNC(=O)c1ccc(CSc2nc3ccncc3[nH]2)cc1 1
O=C1C2C3C=CC(C3)C2C(=O)N1c1ccc(-c2nc3ccccc3c(=O)o2)cc1 (stereo not drawn) 1
C=CCC1(CC=C)CCCN1C(=O)CC1C(=O)NCCN1Cc1ccccc1OC (stereo not drawn) 1
CCN(CC)c1ccc(C(=O)N/N=C(\C)c2cccc(OC)c2)cc1 1
Cc1ccnc(NC(=O)c2ccco2)n1 1
O=C(CCl)NNc1cccc(Cl)n1 1
Cc1nc2sc3c(c2c(=O)n1NC(=O)CCl)CCCC3 1
CN1CCN(c2ccc(NC(=O)c3ccc4c(c3)OCCO4)cc2Cl)CC1 1.1
N#CCOc1ccc(C2=NO[C@@H]3[C@@H]4C[C@@H]([C@H]5C(=O)N(c6ccc7c(c6)OCO7)C(=O)[C@@H]45)[C@H]23)cc1 1
C/C(=N/NC(=O)CCc1ccccc1)c1ccco1 1
C=CCN(C(=O)c1cc(C)cc(C)c1)C1(C(=O)Nc2ccccc2)CCN(C(C)C)CC1 1
Cc1ccccc1-c1n[nH]c(=S)n1/N=C/c1ccc(-c2ccccc2Br)o1 0.9
O=[N+]([O-])c1cc(S(=O)(=O)CCCN2CCOCC2)ccc1F 1
COc1ccc(C(=O)Nc2c(Cl)cc(Cl)cc2C(=O)N2CCC(C)CC2)cc1 1
CN(C)S(=O)(=O)c1cccc(NC(=O)COC(=O)c2cc(=O)[nH]c(=O)[nH]2)c1 1
Cc1ccc(C2(C(F)(F)F)N=C3Sc4cc(C)cc(C)c4N3C(=O)N2)cc1 (stereo not drawn) 1
COc1ccc([N+](=O)[O-])cc1NC(=O)C(C)OC(=O)C1c2ccccc2Oc2ccccc21 (stereo not drawn) 1
Cc1ccc(S(=O)(=O)NNC(=O)Nc2cccc3ccccc23)cc1 1
CCOc1ccc(C(C)=O)cc1CSc1nnc(-c2ccncc2)n1CCOC 1
Cc1ccc(S(=O)(=O)CCC(=O)OCc2ccccc2)cc1 1
